Reference: publication PMC12811664 (Angewandte Chemie (International Ed. in English), 2025)
Substitutions are numbered along the chain they refer to.

How the values were obtained:
DC-SIGN ECD = molecular target: T1, DC-SIGN ECD (Homo sapiens, UniProt Q9NNX6); assay: Plate-based horseradish peroxidase; format: biochemical
T1 sequence (Q9NNX6 64-404): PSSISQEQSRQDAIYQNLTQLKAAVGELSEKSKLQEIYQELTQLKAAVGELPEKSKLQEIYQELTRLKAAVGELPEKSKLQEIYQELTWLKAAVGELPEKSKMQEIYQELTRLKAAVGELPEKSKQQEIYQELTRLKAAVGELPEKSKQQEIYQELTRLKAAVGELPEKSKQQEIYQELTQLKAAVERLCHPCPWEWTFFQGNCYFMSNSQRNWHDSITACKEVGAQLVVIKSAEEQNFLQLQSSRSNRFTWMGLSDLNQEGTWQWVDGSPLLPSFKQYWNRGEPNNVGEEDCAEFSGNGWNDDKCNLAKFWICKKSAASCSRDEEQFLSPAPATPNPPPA
Outline: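 Purified DC-SIGN extracellular domain immobilized on plates. Incubated overnight at 4 °C or room temperature with test compound at 0.5 mM for the screen, or at a concentration series for dose-response (overnight, RT, or varied incubation times). After washing, HRP added; it binds via its own glycans. Bound HRP read by peroxidase activity relative to DMSO control. Hit cutoff ≥50% change. EDTA, mannan and mannose used as controls. Mean of three biological replicates.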

DC-SIGN CRD wild type = molecular target: T2, DC-SIGN CRD wild type (Homo sapiens, UniProt Q9NNX6); assay: Dynamic light scattering of modified protein; conditions: protein-compound ratios up to 1:10
T2 sequence (Q9NNX6 253-404): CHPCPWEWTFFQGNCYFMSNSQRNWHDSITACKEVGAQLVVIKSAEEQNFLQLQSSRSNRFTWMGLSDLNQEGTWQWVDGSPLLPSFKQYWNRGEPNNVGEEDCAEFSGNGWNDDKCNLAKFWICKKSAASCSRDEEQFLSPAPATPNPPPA

DC-SIGN CRD = molecular target: T3, DC-SIGN CRD (Homo sapiens, UniProt Q9NNX6); assay: Grating-coupled interferometry; format: binding; conditions: mannose-PEG3 sensor; for EC50: EC50, GCI binding response, overnight incubation at RT
T3 sequence (Q9NNX6 253-404): T2 sequence (Q9NNX6 253-404)

DC-SIGN ECD K295R = molecular target: T4, DC-SIGN ECD K295R (Homo sapiens, UniProt Q9NNX6, K295R); assay: HRP binding assay with Lys mutant K295R; format: biochemical
T4 sequence (Q9NNX6 64-404 K295R): T1 sequence (Q9NNX6 64-404) with K232R

DC-SIGN ECD K373R = molecular target: T5, DC-SIGN ECD K373R (Homo sapiens, UniProt Q9NNX6, K373R); assay: HRP binding assay with Lys mutant K373R; format: biochemical
T5 sequence (Q9NNX6 64-404 K373R): T1 sequence (Q9NNX6 64-404) with K310R

DC-SIGN ECD K340R = molecular target: T6, DC-SIGN ECD K340R (Homo sapiens, UniProt Q9NNX6, K340R); assay: HRP binding assay with Lys mutant K340R; format: biochemical
T6 sequence (Q9NNX6 64-404 K340R): T1 sequence (Q9NNX6 64-404) with K277R

DC-SIGN CRD M270F = molecular target: T7, DC-SIGN CRD M270F (Homo sapiens, UniProt Q9NNX6, M270F); assay: Dynamic light scattering of modified protein, M270F mutant; conditions: secondary site blocked
T7 sequence (Q9NNX6 253-404 M270F): T2 sequence (Q9NNX6 253-404) with M18F

Structure (SMILES)	screening outcome, activity change compared to the DMSO control (DC-SIGN ECD; 0.5 mM compound, overnight, cutoff ∼50% activity change)	change of protein hydrodynamic size upon modification (DLS) (DC-SIGN CRD wild type)	EC50 (DC-SIGN CRD)	Hill slope (nH), GCI (DC-SIGN CRD)	activity (EC50) on mutant compared to the wild type, HRP assay (DC-SIGN ECD K295R)	activity (EC50) on mutant compared to the wild type, HRP assay (DC-SIGN ECD K373R)	time dependency of dose-response after varying incubation times, HRP assay (DC-SIGN ECD; reaction quenched at different time points)	activity (EC50) on mutant compared to the wild type, HRP assay (DC-SIGN ECD K340R)	change of protein hydrodynamic size upon modification (DLS) (DC-SIGN CRD M270F)	EC50 (DC-SIGN ECD)	IC50 (DC-SIGN ECD)
O=Cc1cc2ccccc2cc1C=O [Compound 30, naphthalene‐2,3‐dicarbaldehyde]	potential inhibitor	–	–	–	–	–	–	–	–	–	–
COc1c(Nc2cc(C(F)(F)F)cc(C(F)(F)F)c2)c(=O)c1=O [Compound 33, 3-((3,5-bis(trifluoromethyl)phenyl)amino)-4-methoxycyclobut-3-ene-1,2-dione]	–	no increase in size	100 µM	≈ 1	EC50s similar to that of the wild type	drastically reduced activity	clear time dependency	EC50s similar to that of the wild type	–	–	–
O=C(ON1C(=O)CCC1=O)c1cc(C(F)(F)F)cc(C(F)(F)F)c1 [Compound 11, 2,5-dioxopyrrolidin-1-yl 3,5-bis(trifluoromethyl)benzoate]	–	induces oligomerization	200 µM	–	No change in EC50	No change in EC50	–	No change in EC50	lack of oligomerization	30 µM	–
OC[C@H]1OC(O)[C@@H](O)[C@@H](O)[C@@H]1O (stereo partly shown) [mannose, reference compound]	–	–	–	–	–	–	–	–	–	–	11400 µM
